# From ChEMBL document CHEMBL4715745, “Synthesis and biological evaluation of novel FK228 analogues as potential isoform selective HDAC inhibitors” (Eur J Med Chem, 2016)
# What was measured:
# [1] = system: St-4; assay: Growth inhibition of human St-4 cells measured after 48 hrs by sulforhodamine B assay; assay type: functional
# How it was run: (§1)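 Panel of 39 human cancer cell lines tested at the Japanese Foundation for Cancer Research. Five concentrations per compound, spanning 10⁻¹¹–10⁻⁷ M, 10⁻¹⁰–10⁻⁶ M or 10⁻⁸–10⁻⁴ M, were used to build dose-response curves. GI₅₀ is the concentration giving 50% growth inhibition relative to control.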
# [2] = system: ACHN; assay: Growth inhibition of human ACHN cells measured after 48 hrs by sulforhodamine B assay; assay type: functional; how it was run: as §1
# [3] = system: NCI-H23; assay: Growth inhibition of human NCI-H23 cells measured after 48 hrs by sulforhodamine B assay; assay type: functional; how it was run: as §1
# [4] = Growth inhibition of human BSY1 cells measured after 48 hrs by sulforhodamine B assay; assay type: functional; conditions: BSY-1; how it was run: as §1
# [5] = system: U-251; assay: Growth inhibition of human U-251 cells measured after 48 hrs by sulforhodamine B assay; assay type: functional; how it was run: as §1
# [6] = system: OVCAR-3; assay: Growth inhibition of human OVCAR-3 cells measured after 48 hrs by sulforhodamine B assay; assay type: functional; how it was run: as §1
# [7] = system: MCF7; assay: Growth inhibition of human MCF7 cells measured after 48 hrs by sulforhodamine B assay; assay type: functional; how it was run: as §1
# [8] = system: LOX IMVI; assay: Growth inhibition of human LOX IMVI cells measured after 48 hrs by sulforhodamine B assay; assay type: functional; how it was run: as §1
# [9] = system: SNB-75; assay: Growth inhibition of human SNB-75 cells measured after 48 hrs by sulforhodamine B assay; assay type: functional; how it was run: as §1
# [10] = system: HCT-15; assay: Growth inhibition of human HCT-15 cells measured after 48 hrs by sulforhodamine B assay; assay type: functional; how it was run: as §1
# [11] = system: RXF 631; assay: Growth inhibition of human RXF 631 cells measured after 48 hrs by sulforhodamine B assay; assay type: functional; how it was run: as §1
# [12] = molecular target: T1, Protein deacetylase HDAC6 (Mus musculus, UniProt Q9Z2V5); assay: Inhibition of mouse HDAC6 expressed in 293T cells using Ac-KGLGK(Ac)-MCA as substrate incubated for 30 mins in presence of 0.1 mM DTT by fluorescence plate reader assay; design: species or system HEK293T
# T1 sequence (Q9Z2V5 whole entry): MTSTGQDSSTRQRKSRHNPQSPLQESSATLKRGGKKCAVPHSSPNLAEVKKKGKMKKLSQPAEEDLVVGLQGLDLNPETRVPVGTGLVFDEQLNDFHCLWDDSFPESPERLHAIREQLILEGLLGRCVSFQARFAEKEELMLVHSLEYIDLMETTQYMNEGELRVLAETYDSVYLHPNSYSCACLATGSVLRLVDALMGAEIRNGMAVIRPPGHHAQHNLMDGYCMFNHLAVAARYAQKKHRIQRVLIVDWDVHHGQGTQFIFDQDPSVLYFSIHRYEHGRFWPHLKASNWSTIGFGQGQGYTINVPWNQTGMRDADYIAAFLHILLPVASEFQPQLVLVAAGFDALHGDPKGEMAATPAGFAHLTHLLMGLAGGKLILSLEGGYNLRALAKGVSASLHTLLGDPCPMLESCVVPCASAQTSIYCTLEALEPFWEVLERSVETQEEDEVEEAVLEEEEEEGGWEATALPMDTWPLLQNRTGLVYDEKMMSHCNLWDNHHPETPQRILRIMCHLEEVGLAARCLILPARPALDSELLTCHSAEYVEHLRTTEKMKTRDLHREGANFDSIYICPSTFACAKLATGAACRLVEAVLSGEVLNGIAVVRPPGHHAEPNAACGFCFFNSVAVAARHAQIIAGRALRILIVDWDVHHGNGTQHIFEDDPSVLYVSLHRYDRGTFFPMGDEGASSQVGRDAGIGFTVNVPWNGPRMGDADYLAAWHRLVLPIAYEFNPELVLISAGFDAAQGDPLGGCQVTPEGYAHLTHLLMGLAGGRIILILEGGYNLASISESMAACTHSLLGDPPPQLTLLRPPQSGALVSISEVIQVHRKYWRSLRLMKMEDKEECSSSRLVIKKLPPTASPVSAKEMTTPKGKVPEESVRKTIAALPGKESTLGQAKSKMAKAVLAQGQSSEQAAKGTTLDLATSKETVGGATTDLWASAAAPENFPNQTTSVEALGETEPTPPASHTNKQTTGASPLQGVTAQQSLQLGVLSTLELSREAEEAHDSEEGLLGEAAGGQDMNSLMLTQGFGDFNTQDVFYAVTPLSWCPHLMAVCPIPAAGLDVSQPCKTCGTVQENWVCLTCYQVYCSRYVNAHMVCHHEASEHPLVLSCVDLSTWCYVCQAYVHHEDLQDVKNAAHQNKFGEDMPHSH
# How it was run: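 HDAC enzyme assay run in the presence of 0.1 mM dithiothreitol (DTT); IC₅₀ determined.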
# [13] = system: SF-295; assay: Growth inhibition of human SF-295 cells measured after 48 hrs by sulforhodamine B assay; assay type: functional; how it was run: as §1
# [14] = system: HT-29; assay: Growth inhibition of human HT-29 cells measured after 48 hrs by sulforhodamine B assay; assay type: functional; how it was run: as §1
# [15] = Selectivity index, ratio of IC50 for mouse HDAC6 expressed in 293T cells to IC50 for human HDAC1 expressed in 293T cells using Ac-KGLGK(Ac)-MCA as substrate incubated for 30 mins in presence of 0.1 mM DTT by fluorescence plate reader assay; conditions: 0.5 h
# How it was run: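 Ratio of HDAC6 IC₅₀ to HDAC1 IC₅₀, taken as selectivity for class I HDAC1 over class II HDAC6. Both enzyme assays were run in the presence of 0.1 mM DTT.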
# [16] = system: KM12; assay: Growth inhibition of human KM12 cells measured after 48 hrs by sulforhodamine B assay; assay type: functional; how it was run: as §1
# [17] = system: SK-OV-3; assay: Growth inhibition of human SK-OV-3 cells measured after 48 hrs by sulforhodamine B assay; assay type: functional; how it was run: as §1
# [18] = Growth inhibition of human HBC4 cells measured after 48 hrs by sulforhodamine B assay; assay type: functional; how it was run: as §1
# [19] = system: MKN-28; assay: Growth inhibition of human MKN-28 cells measured after 48 hrs by sulforhodamine B assay; assay type: functional; how it was run: as §1
# [20] = system: HCT-116; assay: Growth inhibition of human HCT-116 cells measured after 48 hrs by sulforhodamine B assay; assay type: functional; how it was run: as §1
# [21] = system: MKN-74; assay: Growth inhibition of human MKN-74 cells measured after 48 hrs by sulforhodamine B assay; assay type: functional; how it was run: as §1
# [22] = system: MKN-45; assay: Growth inhibition of human MKN-45 cells measured after 48 hrs by sulforhodamine B assay; assay type: functional; how it was run: as §1
# [23] = system: MKN-1; assay: Growth inhibition of human MKN-1 cells measured after 48 hrs by sulforhodamine B assay; assay type: functional; how it was run: as §1
# [24] = system: SF-539; assay: Growth inhibition of human SF-539 cells measured after 48 hrs by sulforhodamine B assay; assay type: functional; how it was run: as §1
# [25] = Growth inhibition of human HBC5 cells measured after 48 hrs by sulforhodamine B assay; assay type: functional; how it was run: as §1
# [26] = system: OVCAR-8; assay: Growth inhibition of human OVCAR-8 cells measured after 48 hrs by sulforhodamine B assay; assay type: functional; how it was run: as §1
# [27] = system: OVCAR-4; assay: Growth inhibition of human OVCAR-4 cells measured after 48 hrs by sulforhodamine B assay; assay type: functional; how it was run: as §1
# [28] = system: NCI-H522; assay: Growth inhibition of human NCI-H522 cells measured after 48 hrs by sulforhodamine B assay; assay type: functional; how it was run: as §1
# [29] = system: PC-3; assay: Growth inhibition of human PC-3 cells measured after 48 hrs by sulforhodamine B assay; assay type: functional; how it was run: as §1
# [30] = system: HCC 2998; assay: Growth inhibition of human HCC 2998 cells measured after 48 hrs by sulforhodamine B assay; assay type: functional; how it was run: as §1
# [31] = system: NCI-H460; assay: Growth inhibition of human NCI-H460 cells measured after 48 hrs by sulforhodamine B assay; assay type: functional; how it was run: as §1
# [32] = system: DMS-273; assay: Growth inhibition of human DMS-273 cells measured after 48 hrs by sulforhodamine B assay; assay type: functional; how it was run: as §1
# [33] = system: DMS-114; assay: Growth inhibition of human DMS-114 cells measured after 48 hrs by sulforhodamine B assay; assay type: functional; how it was run: as §1
# [34] = system: MKN-7; assay: Growth inhibition of human MKN-7 cells measured after 48 hrs by sulforhodamine B assay; assay type: functional; how it was run: as §1
# [35] = system: SF-268; assay: Growth inhibition of human SF-268 cells measured after 48 hrs by sulforhodamine B assay; assay type: functional; how it was run: as §1
# [36] = system: NCI-H226; assay: Growth inhibition of human NCI-H226 cells measured after 48 hrs by sulforhodamine B assay; assay type: functional; how it was run: as §1
# [37] = system: A549; assay: Growth inhibition of human A549 cells measured after 48 hrs by sulforhodamine B assay; assay type: functional; how it was run: as §1
# [38] = system: OVCAR-5; assay: Growth inhibition of human OVCAR-5 cells measured after 48 hrs by sulforhodamine B assay; assay type: functional; how it was run: as §1
# [39] = system: SNB-78; assay: Growth inhibition of human SNB-78 cells measured after 48 hrs by sulforhodamine B assay; assay type: functional; how it was run: as §1
# [40] = molecular target: Histone deacetylase 1 (Homo sapiens, UniProt Q13547); assay: Inhibition of human HDAC1 expressed in 293T cells using Ac-KGLGK(Ac)-MCA as substrate incubated for 30 mins in presence of 0.1 mM DTT by fluorescence plate reader assay; design: species or system HEK293T
# [41] = system: DU-145; assay: Growth inhibition of human DU-145 cells measured after 48 hrs by sulforhodamine B assay; assay type: functional; how it was run: as §1
# [42] = system: MDA-MB-231; assay: Growth inhibition of human MDA-MB-231 cells measured after 48 hrs by sulforhodamine B assay; assay type: functional; how it was run: as §1
# Sequence of Histone deacetylase 1 (Q13547 whole entry): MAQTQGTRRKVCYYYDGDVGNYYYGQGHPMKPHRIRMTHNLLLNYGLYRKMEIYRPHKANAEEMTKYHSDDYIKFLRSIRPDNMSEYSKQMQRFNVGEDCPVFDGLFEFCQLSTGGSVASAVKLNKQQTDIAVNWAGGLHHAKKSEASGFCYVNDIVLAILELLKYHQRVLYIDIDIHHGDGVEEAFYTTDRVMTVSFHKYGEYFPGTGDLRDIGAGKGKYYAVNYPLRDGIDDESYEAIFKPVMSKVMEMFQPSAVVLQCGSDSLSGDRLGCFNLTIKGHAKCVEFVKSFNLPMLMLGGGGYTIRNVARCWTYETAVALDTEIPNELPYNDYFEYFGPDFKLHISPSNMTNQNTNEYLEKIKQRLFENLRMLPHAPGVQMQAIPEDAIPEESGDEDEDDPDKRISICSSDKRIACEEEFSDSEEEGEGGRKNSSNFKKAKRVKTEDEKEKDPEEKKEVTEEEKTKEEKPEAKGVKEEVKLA
smiles,measurement,setting,value
CC(C)[C@H]1NC(=O)C[C@H]2/C=C/CCSSC[C@@H](NC1=O)C(=O)N[C@H](Cc1ccccc1)C(=O)NCC(=O)O2,GI50,[1],34 nM
same,GI50,[2],24 nM
same,GI50,[3],4.4 nM
same,GI50,[4],36 nM
same,GI50,[5],22 nM
same,GI50,[6],17 nM
same,GI50,[7],62 nM
same,GI50,[8],2.2 nM
same,GI50,[9],8.7 nM
same,GI50,[10],100 nM
same,GI50,[11],7.9 nM
same,IC50,[12],54.9 nM
same,GI50,[13],21 nM
same,GI50,[14],3 nM
same,Ratio IC50,[15],102
same,GI50,[16],2.8 nM
same,GI50,[17],2.4 nM
same,GI50,[18],37 nM
same,GI50,[19],78 nM
same,GI50,[20],2.6 nM
same,GI50,[21],5.9 nM
same,GI50,[22],64 nM
same,GI50,[23],2.6 nM
same,GI50,[24],3.3 nM
same,GI50,[25],84 nM
same,GI50,[26],4.6 nM
same,GI50,[27],27 nM
same,GI50,[28],0.72 nM
same,GI50,[29],5.7 nM
same,GI50,[30],3.2 nM
same,GI50,[31],6.2 nM
same,GI50,[32],20 nM
same,GI50,[33],4.1 nM
same,GI50,[34],35 nM
same,GI50,[35],5 nM
same,GI50,[36],4.8 nM
same,GI50,[37],3.4 nM
same,GI50,[38],6.8 nM
same,GI50,[39],8.6 nM
same,IC50,[40],0.54 nM
same,GI50,[41],3.6 nM
same,GI50,[42],8.7 nM
